Results from ChEMBL document CHEMBL1121898, “Potential antiestrogens. Synthesis and evaluation of mammary tumor inhibiting activity of 1,2-dialkyl-1,2-bis(3'-hydroxyphenyl)ethanes” (1981).
The source made the active and inactive calls. The rule behind the calls is not given here.

Assays:
MCF7 [1] = assay: Inhibition of estrogen receptor positive MCF-7 cell proliferation as cell number after 10 days at 10e-8 M; assay type: functional, Homo sapiens
Outline: (§1)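 MCF-7 cells were grown in McCoy's 5a medium with fetal bovine serum stripped by DCC (0.5 h, 45 °C). Compounds were dissolved in ethanol (final ≤0.5%) and diluted in complete medium. Cells were seeded at 5×10^4 cells/plate. On day 10, three replicate plates per group were counted by Coulter counter, three counts per plate. Percent T/C = test/control. In a retest, compounds were given at 10^-7 M with 17β-estradiol at 10^-7 or 10^-8 M.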

MCF7 [2] = assay: Inhibition of estrogen receptor positive MCF-7 cell proliferation as cell number after 10 days at 10e-7 M; assay type: functional, Homo sapiens; outline: as §1
MCF7 [3] = assay: Inhibition of estrogen receptor positive MCF-7 cell proliferation as percent treated/control cell number after 10 days at 10e-6 M; assay type: functional, Homo sapiens; outline: as §1
MCF7 [4] = assay: Inhibition of estrogen receptor positive MCF-7 cell proliferation as cell number after 10 days at 10e-6 M; assay type: functional, Homo sapiens; outline: as §1
MCF7 [5] = assay: Inhibition of estrogen receptor positive MCF-7 cell proliferation as percent treated/control cell number after 10 days at 10e-8 M; assay type: functional, Homo sapiens; outline: as §1
MCF7 [6] = assay: Inhibition of estrogen receptor positive MCF-7 cell proliferation as percent treated/control cell number after 10 days at 10e-7 M; assay type: functional, Homo sapiens; outline: as §1
Mus musculus = species: Mus musculus; assay: Vaginal cornification test in mice at 0.1 ug; cornified nonnucleated cells present (estrus); assay type: functional, organism-based

Row | SMILES | Cell number (MCF7 [1]) | Cell number (MCF7 [2]) | T/C (MCF7 [3]) [%] | Cell number (MCF7 [4]) | T/C (MCF7 [5]) [%] | T/C (MCF7 [6]) [%] | Activity (Mus musculus)
1 | CC/C(=C(\c1ccccc1)c1ccc(OCCN(C)C)cc1)c1ccccc1 [TAMOXIFEN] | 38000 | 34600 | 75 | 32900 | 87 | 79 | 
2 | C[C@]12CC[C@@H]3c4ccc(O)cc4CC[C@H]3[C@@H]1CCC2=O |  |  |  |  |  |  | Active
